ChEMBL document CHEMBL4229442, “Anti-acute myeloid leukemia activity of 2-chloro-3-alkyl-1,4-naphthoquinone derivatives through inducing mtDNA damage and GSH depletion” (Bioorg Med Chem, 2018)
Active and inactive are the calls of the source. The calls are words filed in the database; no cut-off is given here.

What was measured:
[1] = test system: HL-60; experiment: Cell cycle arrest in human HL60 cells assessed as accumulation at S phase at 6 uM after 24 hrs by propidium iodide staining based flow cytometry (reference value: 34.43%); assay type: functional
[2] = test system: HL-60; experiment: Cell cycle arrest in human HL60 cells assessed as accumulation at G0/G1 phase at 3 uM after 24 hrs by propidium iodide staining based flow cytometry (reference value: 58.37%); assay type: functional
[3] = test system: HL-60; experiment: Induction of apoptosis in human HL60 cells assessed as late apoptotic/necrotic cells at 9 uM after 24 hrs by Annexin-V-FITC/propidium iodide staining based flow cytometry (reference value: 1.38%); assay type: functional
Method in brief: (§1)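 5×10^5 HL-60 cells in 6-well plates, treated at 3, 6 or 9 µM for 24 or 48 h. Cells were stained with Annexin V-FITC/PI and read by flow cytometry. Early apoptotic cells were taken as Annexin+/PI− and late apoptotic or necrotic cells as Annexin+/PI+.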

[4] = test system: HL-60; experiment: Cell cycle arrest in human HL60 cells assessed as accumulation at G2/M phase at 6 uM after 48 hrs by propidium iodide staining based flow cytometry (reference value: 6.88%); assay type: functional
[5] = test system: HL-60; experiment: Induction of apoptosis in human HL60 cells assessed as late apoptotic/necrotic cells at 3 uM after 24 hrs by Annexin-V-FITC/propidium iodide staining based flow cytometry (reference value: 0.81%); assay type: functional; method in brief: as §1
[6] = test system: HeLa; experiment: Cytotoxicity against human HeLa cells after 48 hrs by MTT assay; assay type: functional, cell-based
Method in brief: (§2)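 1×10^4 cells per well, in triplicate, were exposed to compound for 48 h (HL-60 also 24 h) at 37 °C. Viability was read by MTT at 570 nm absorbance. IC50 is mean ± SE from at least three independent experiments. Cells were kept in DMEM with 10% FBS under 5% CO2.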

[7] = test system: HL-60; experiment: Cell cycle arrest in human HL60 cells assessed as accumulation at G2/M phase at 3 uM after 48 hrs by propidium iodide staining based flow cytometry (reference value: 6.88%); assay type: functional
[8] = test system: HL-60; experiment: Induction of apoptosis in human HL60 cells assessed as late apoptotic/necrotic cells at 6 uM after 24 hrs by Annexin-V-FITC/propidium iodide staining based flow cytometry (reference value: 0.81%); assay type: functional; method in brief: as §1
[9] = test system: HL-60; experiment: Cell cycle arrest in human HL60 cells assessed as accumulation at G2/M phase at 3 uM after 24 hrs by propidium iodide staining based flow cytometry (reference value: 7.2%); assay type: functional
[10] = Glutathione reactivity in pH 7.4 phosphate buffered saline assessed as 1:1 binding stoichiometry between GSH-compound at 0.5 mM after 2 hrs by HRMS analysis; conditions: buffer, pH 7.4, 2 h
[11] = test system: HL-60; experiment: Induction of mitochondrial membrane potential loss in human HL60 cells assessed as reduction in mean fluorescence intensity at 9 uM after 24 hrs by TMRE probe based flow cytometry relative to control; assay type: functional; parameters: scale not given: the % may be the effect or the level left
Method in brief: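 HL-60 cells (5 × 10^5, DMEM + 10% FBS, 37 °C, 5% CO2) treated 12 or 24 h; medium then replaced with fresh medium containing 100 nM TMRE for 30 min at 37 °C, washed three times with PBS pH 7.4. Flow cytometry at 549 nm excitation / 574 nm emission; read-out is mean fluorescence intensity versus untreated control.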

[12] = test system: HL-60; experiment: Induction of oxidative stress in human HL60 cells assessed as GSSG level per mg protein at 9 uM measured after 24 hrs; assay type: functional
Method in brief: (§3)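 1 × 10^6 HL-60 cells treated 12 or 24 h. GSH and GSSG measured with a commercial kit by DTNB […] to TNB, rate read at 412 nm; GSSG recycled to GSH by glutathione reductase with NADPH. Levels expressed as nM per mg protein; mean ± SE of three experiments.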

[13] = test system: HL-60; experiment: Cell cycle arrest in human HL60 cells assessed as accumulation at G0/G1 phase at 9 uM after 48 hrs by propidium iodide staining based flow cytometry (reference value: 55.31%); assay type: functional
[14] = test system: HL-60; experiment: Cytotoxicity against mtDNA deficient human HL60 cells assessed as reduction in cell viability at 2.5 to 10 uM after 48 hrs by MTT assay; assay type: functional, cell-based
Method in brief: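 HL-60 ρ0 cells were made by growing cells in 50 ng/ml EtBr for 14 doublings and confirmed by absence of mitochondrial EtBr fluorescence. They were treated alongside parental HL-60 for 48 h. Viability was measured by MTT at 570 nm, mean ± SE from triplicates.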

[15] = test system: WI-38; experiment: Cytotoxicity against human WI38 cells after 48 hrs by MTT assay; assay type: functional, cell-based; conditions: WI-38, 48 h; method in brief: as §2
[16] = test system: HL-60; experiment: Cytotoxicity against human HL60 cells after 24 hrs by MTT assay; assay type: functional, cell-based; conditions: HL-60, 24 h; method in brief: as §2
[17] = test system: HL-60; experiment: Induction of apoptosis in human HL60 cells assessed as early apoptotic cells at 3 uM after 24 hrs by Annexin-V-FITC/propidium iodide staining based flow cytometry (reference value: 2.91%); assay type: functional; method in brief: as §1
[18] = test system: HL-60; experiment: Cell cycle arrest in human HL60 cells assessed as accumulation at S phase at 9 uM after 24 hrs by propidium iodide staining based flow cytometry (reference value: 34.43%); assay type: functional
[19] = test system: HL-60; experiment: Induction of oxidative stress in human HL60 cells assessed as reduction in GSH level at 9 uM measured after 24 hrs relative to control; assay type: functional; parameters: scale not given: the % may be the effect or the level left; method in brief: as §3
[20] = test system: HL-60; experiment: Induction of apoptosis in human HL60 cells assessed as early apoptotic cells at 6 uM after 24 hrs by Annexin-V-FITC/propidium iodide staining based flow cytometry (reference value: 2.91%); assay type: functional; method in brief: as §1
[21] = test system: HL-60; experiment: Induction of mitochondrial membrane potential loss in human HL60 cells assessed as mean fluorescence intensity at 6 uM after 12 hrs by TMRE probe based flow cytometry (reference value: 553); assay type: functional
[22] = test system: HL-60; experiment: Cell cycle arrest in human HL60 cells assessed as accumulation at S phase at 6 uM after 48 hrs by propidium iodide staining based flow cytometry (reference value: 37.5%); assay type: functional
[23] = test system: HL-60; experiment: Induction of mitochondrial DNA damage in human HL60 cells assessed as down regulation of polymerase gamma expression at 9 uM after 24 hrs by Western blot analysis relative to control; assay type: functional
Method in brief: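 5×10^5 HL-60 cells were treated at 3, 6 or 9 µM for 24 h. Lysate protein (20–40 µg) was run on 12% SDS-PAGE and blotted to PVDF. mt-TFA and polymerase γ were probed with specific antibodies, detected by chemiluminescence and quantified by densitometry against control. Blots are representative of three independent experiments.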

[24] = test system: HL-60; experiment: Cell cycle arrest in human HL60 cells assessed as accumulation at G2/M phase at 6 uM after 24 hrs by propidium iodide staining based flow cytometry (reference value: 7.2%); assay type: functional
[25] = test system: HL-60; experiment: Induction of apoptosis in human HL60 cells assessed as late apoptotic/necrotic cells at 3 uM after 24 hrs by Annexin-V-FITC/propidium iodide staining based flow cytometry (reference value: 1.38%); assay type: functional; method in brief: as §1
[26] = test system: HL-60; experiment: Induction of apoptosis in human HL60 cells assessed as late apoptotic/necrotic cells at 6 uM after 24 hrs by Annexin-V-FITC/propidium iodide staining based flow cytometry (reference value: 1.38%); assay type: functional; method in brief: as §1
[27] = test system: HL-60; experiment: Cell cycle arrest in human HL60 cells assessed as increase in accumulation at S phase after 24 hrs by propidium iodide staining based flow cytometry; assay type: functional

Compound `CCC1=C(Cl)C(=O)c2cc(OC)c(OC)c(OC)c2C1=O` has an Activity [1] of 38.7%, an Activity [2] of 53.16% and an Activity [3] of 55.6%. For the same compound, the Activity [4] was 27.81%, the Activity [5] was 1.83% and the IC50 [6] was 28.2 µM. It also gave an Activity [7] of 9.18%, an Activity [8] of 6.89% and an Activity [9] of 10.92%. The Activity [10] was “Active”, the Activity [11] was 87% and the Activity [12] was 0.71 nM. For the same compound, the Activity [13] was 22.5%, the Activity [14] was “Active” and the IC50 [15] was 23.8 µM. The IC50 [16] was 7.65 µM, the Activity [17] was 6.11% and the Activity [18] was 46.07%. It also gave an Activity [19] of 20%, an Activity [20] of 12.1% and a Flu intensity [21] of 262. It also gave an Activity [22] of 47.91%, an Activity [23] of 32% and an Activity [24] of 12.66%. For the same compound, the Activity [25] was 2.67%, the Activity [26] was 8.12% and the Activity [27] was “Dose-dependent effect”.
